According to ChEMBL document CHEMBL4665630, “Synthesis and biological evaluation of anthraquinone derivatives as allosteric phosphoglycerate mutase 1 inhibitors for cancer treatment” (Eur J Med Chem, 2019):
pIC50: −log10 of the molar value.

The molecules below were run against Phosphoglycerate mutase 1 (Homo sapiens, UniProt P18669) (assay: Inhibition of human recombinant PGAM1 by measuring decrease in OD by enzyme based assay). Settings: not given.
Chain of Phosphoglycerate mutase 1 (P18669 whole entry): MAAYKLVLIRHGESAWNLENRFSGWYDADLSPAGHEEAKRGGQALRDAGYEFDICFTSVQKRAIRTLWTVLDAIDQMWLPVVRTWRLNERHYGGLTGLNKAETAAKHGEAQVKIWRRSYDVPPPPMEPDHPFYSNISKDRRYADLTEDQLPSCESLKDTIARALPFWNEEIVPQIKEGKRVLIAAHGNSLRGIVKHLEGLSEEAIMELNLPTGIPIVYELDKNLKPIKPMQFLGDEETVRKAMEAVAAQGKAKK
Method in brief: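 C-terminal His6-tagged PGAM1, Ni-NTA purified, 4.6 nM, preincubated with inhibitor in DMSO; coupled enolase/pyruvate kinase M2/LDH system in 100 mM Tris-HCl, 100 mM KCl, 5 mM MgCl2, 1 mM ADP, 0.2 mM NADH, 4 mM 3PG; NADH loss read at 340 nm. Counter-screen without PGAM1 using 4 mM 2PG. Mean ± s.d., n=3.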
O=C1c2ccccc2C(=O)c2c1cc(NS(=O)(=O)c1ccc(Cl)s1)c(O)c2O gave a pIC50 of 6.26.
O=C1c2ccccc2C(=O)c2c1cc(NS(=O)(=O)c1ccccc1)c(O)c2O gave a pIC50 of 5.82.
With COc1ccc(S(=O)(=O)Nc2cc3c(c(O)c2O)C(=O)c2ccccc2C3=O)cc1OC the pIC50 was 5.55.
With CCCCS(=O)(=O)Nc1cc2c(c(O)c1O)C(=O)c1ccccc1C2=O the pIC50 was 5.69.
In the case of CC1CC(C)CN(c2ccc(S(=O)(=O)Nc3cc4c(c(O)c3O)C(=O)c3ccccc3C4=O)cc2)C1 (stereo unspecified), the pIC50 was 5.59.
Molecule O=C1c2ccccc2C(=O)c2c1cc(NS(=O)(=O)c1ccc3ccccc3c1)c(O)c2O has a pIC50 of 6.72.
Molecule CC(C)(C)c1ccc(S(=O)(=O)Nc2cc3c(c(O)c2O)C(=O)c2ccccc2C3=O)cc1 has a pIC50 of 6.31.
Molecule CN(C)S(=O)(=O)Nc1cc2c(c(O)c1O)C(=O)c1ccccc1C2=O has a pIC50 of less than 5.00.
Molecule O=C1c2ccccc2C(=O)c2c1cc(NS(=O)(=O)N1CCOCC1)c(O)c2O has a pIC50 of less than 5.00.
O=C1c2ccccc2C(=O)c2c1cc(NS(=O)(=O)c1ccc(-c3ccc(Cl)cc3)cc1)c(O)c2O gave a pIC50 of 6.85.
Molecule Cc1ccc(S(=O)(=O)Nc2cc3c(c(O)c2O)C(=O)c2ccccc2C3=O)cc1 has a pIC50 of 6.44.
With O=C1c2ccccc2C(=O)c2c1cc(NS(=O)(=O)c1ccc(C3CCCCC3)cc1)c(O)c2O the pIC50 was 7.01.

What follows are molecules tested on NCI-H1299 (assay: Antiproliferative activity against human H1299 cells assessed as reduction in cell viability measured after 72 hrs by MTT assay). Settings: NCI-H1299, 72 h.
Type: functional, cell-based
Method in brief: (§1)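 Cells grown in RPMI-1640 (H1299, PC9) or F-12K (A549) with 10% FBS and penicillin/streptomycin; 2000 H1299 or A549 or 1000 PC9 cells per well, attached 24 h, exposed to inhibitor 72 h; MTT 0.5 mg/mL for 4 h, absorbance at 570 nm; mean ± s.d., n=3.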
O=C1c2ccccc2C(=O)c2c1cc(NS(=O)(=O)c1ccc(Cl)s1)c(O)c2O gave a pIC50 of 4.75.
O=C1c2ccccc2C(=O)c2c1cc(NS(=O)(=O)c1ccccc1)c(O)c2O gave a pIC50 of 4.67.
With COc1ccc(S(=O)(=O)Nc2cc3c(c(O)c2O)C(=O)c2ccccc2C3=O)cc1OC the pIC50 was 4.57.
CCCCS(=O)(=O)Nc1cc2c(c(O)c1O)C(=O)c1ccccc1C2=O was tested, and the pIC50 was 4.41.
CC1CC(C)CN(c2ccc(S(=O)(=O)Nc3cc4c(c(O)c3O)C(=O)c3ccccc3C4=O)cc2)C1 (stereo unspecified) gave a pIC50 of 4.99.
O=C1c2ccccc2C(=O)c2c1cc(NS(=O)(=O)c1ccc3ccccc3c1)c(O)c2O gave a pIC50 of 5.06.
Work on CC(C)(C)c1ccc(S(=O)(=O)Nc2cc3c(c(O)c2O)C(=O)c2ccccc2C3=O)cc1 yielded a pIC50 of 4.99.
In the case of O=C1c2ccccc2C(=O)c2c1cc(NS(=O)(=O)c1ccc(-c3ccc(Cl)cc3)cc1)c(O)c2O, the pIC50 was 5.20.
With Cc1ccc(S(=O)(=O)Nc2cc3c(c(O)c2O)C(=O)c2ccccc2C3=O)cc1 the pIC50 was 5.11.
In the case of O=C1c2ccccc2C(=O)c2c1cc(NS(=O)(=O)c1ccc(C3CCCCC3)cc1)c(O)c2O, the pIC50 was 5.34.

What follows are molecules tested on A549 (assay: Antiproliferative activity against human A549 cells assessed as reduction in cell viability measured after 72 hrs by MTT assay). Settings: A549, 72 h.
Type: functional, cell-based
Method in brief: as §1
O=C1c2ccccc2C(=O)c2c1cc(NS(=O)(=O)c1ccc(Cl)s1)c(O)c2O was tested, and the pIC50 was 4.91.
CC1CC(C)CN(c2ccc(S(=O)(=O)Nc3cc4c(c(O)c3O)C(=O)c3ccccc3C4=O)cc2)C1 (stereo unspecified) was tested, and the pIC50 was 5.04.
For O=C1c2ccccc2C(=O)c2c1cc(NS(=O)(=O)c1ccc3ccccc3c1)c(O)c2O, the pIC50 was less than 4.00.
In the case of CC(C)(C)c1ccc(S(=O)(=O)Nc2cc3c(c(O)c2O)C(=O)c2ccccc2C3=O)cc1, the pIC50 was 5.09.
O=C1c2ccccc2C(=O)c2c1cc(NS(=O)(=O)c1ccc(-c3ccc(Cl)cc3)cc1)c(O)c2O was tested, and the pIC50 was 5.17.
Cc1ccc(S(=O)(=O)Nc2cc3c(c(O)c2O)C(=O)c2ccccc2C3=O)cc1 showed a pIC50 of 4.60.
O=C1c2ccccc2C(=O)c2c1cc(NS(=O)(=O)c1ccc(C3CCCCC3)cc1)c(O)c2O was tested, and the pIC50 was 4.95.

These molecules were tested on PC-9 (assay: Antiproliferative activity against human PC-9 cells assessed as reduction in cell viability measured after 72 hrs by MTT assay). Settings: PC-9, 72 h.
Type: functional, cell-based
Method in brief: as §1
O=C1c2ccccc2C(=O)c2c1cc(NS(=O)(=O)c1ccc(Cl)s1)c(O)c2O showed a pIC50 of 4.79.
CC1CC(C)CN(c2ccc(S(=O)(=O)Nc3cc4c(c(O)c3O)C(=O)c3ccccc3C4=O)cc2)C1 (stereo unspecified) showed a pIC50 of 4.94.
Work on O=C1c2ccccc2C(=O)c2c1cc(NS(=O)(=O)c1ccc3ccccc3c1)c(O)c2O yielded a pIC50 of 5.33.
With CC(C)(C)c1ccc(S(=O)(=O)Nc2cc3c(c(O)c2O)C(=O)c2ccccc2C3=O)cc1 the pIC50 was 5.02.
With O=C1c2ccccc2C(=O)c2c1cc(NS(=O)(=O)c1ccc(-c3ccc(Cl)cc3)cc1)c(O)c2O the pIC50 was 5.18.
Cc1ccc(S(=O)(=O)Nc2cc3c(c(O)c2O)C(=O)c2ccccc2C3=O)cc1 was tested, and the pIC50 was 4.80.
In the case of O=C1c2ccccc2C(=O)c2c1cc(NS(=O)(=O)c1ccc(C3CCCCC3)cc1)c(O)c2O, the pIC50 was 4.94.
